From ChEMBL document CHEMBL2040794, “Synthesis and structure-activity analysis of new phosphonium salts with potent activity against African trypanosomes” (J Med Chem, 2012)

Columns and labels:
[1] = tested on: Trypanosoma brucei rhodesiense; assay: Antitrypanosomal activity against Trypanosoma brucei rhodesiense STIB900 infected in rat L6 cells after 72 hrs by alamar blue assay; type: functional, organism-based
[2] = tested on: L6; assay: Cytotoxicity against rat L6 cells after 72 hrs by alamar blue assay; type: cell-based
[3] = Selectivity index, ratio of EC50 for rat L6 cells to EC50 for Trypanosoma brucei rhodesiense STIB900; type: toxicity, cell-based; conditions: for selectivity ratio: L6 cells, read-out: Ratio EC50; for Ratio EC50: l6
Outline: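 Ratio of EC₅₀ in L6 cells to EC₅₀ against T. b. rhodesiense STIB900, both from Alamar blue assays.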

[4] = tested on: Trypanosoma brucei brucei; assay: Antitrypanosomal activity against wild type Trypanosoma brucei brucei Lister 427 after 3 days by alamar blue assay; type: functional, organism-based
Outline: (§1)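 Bloodstream-form T. b. brucei (wild-type s427; TbAT1-KO, made from s427 by TbAT1 deletion; B48, selected from TbAT1-KO in vitro on pentamidine, lacking functional HAPT1). Cells were exposed to compound for 48 h, then resazurin (Alamar blue) was added for a further 24 h. A single fluorescence reading gave EC50.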

[5] = tested on: Trypanosoma brucei brucei; assay: Antitrypanosomal activity against diminazene aceturate-resistant TbAT1 gene-deficient Trypanosoma brucei brucei AT1-KO after 3 days by alamar blue assay; type: functional, organism-based; outline: as §1
[6] = tested on: Trypanosoma brucei brucei; assay: Resistance factor, ratio of EC50 for diminazene aceturate-resistant TbAT1 gene-deficient Trypanosoma brucei brucei AT1-KO to EC50 for wild type Trypanosoma brucei brucei Lister 427; type: functional
Outline: (§2)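 Resistance factor is the EC50 in the resistant line (TbAT1-KO or B48) divided by the EC50 in wild-type s427. […] Resistant and wild-type EC50s were compared by Student t-test.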

[7] = tested on: Trypanosoma brucei brucei; assay: Antitrypanosomal activity against diminazene-, pentamidine-, and melaminophenyl arsenical-resistant HAPT1-deficient Trypanosoma brucei brucei B48 after 3 days by alamar blue assay; type: functional, organism-based; outline: as §1
[8] = tested on: Trypanosoma brucei brucei; assay: Resistance factor, ratio of EC50 for diminazene-, pentamidine-, and melaminophenyl arsenical-resistant HAPT1-deficient Trypanosoma brucei brucei B48 to EC50 for wild type Trypanosoma brucei brucei Lister 427; type: functional; outline: as §2
[9] = Cytotoxicity against human HEK cells after 3 days by alamar blue assay; type: cell-based, HEK293
Outline: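 Human embryonic kidney cells tested by resazurin (Alamar blue) assay: 48 h with compound, then 24 h more after dye addition, single reading; EC₅₀ derived.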

[10] = Selectivity index, ratio of EC50 for human HEK cells to EC50 for wild type Trypanosoma brucei brucei Lister 427; type: toxicity, cell-based, HEK293; conditions: for selectivity ratio: HEK cells, read-out: Ratio EC50; for Ratio EC50: hek293
Outline: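 Ratio of EC₅₀ in HEK cells to EC₅₀ in wild-type T. b. brucei s427, both from resazurin assays.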

[11] = Inhibition of Trypanosoma brucei brucei LAPT1 assessed as [3H]-pentamidine uptake after 120 secs by scintillation counting
Outline: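 LAPT1 transport: late-log trypanosomes from HMI-9/10% FBS culture washed into pH 7.3 HEPES-bicarbonate-glucose buffer; 1 μM final [³H]-pentamidine uptake over 120 s with competitor. Uptake terminated with 2 mM ice-cold pentamidine and oil centrifugation; counted by scintillation, Ki from sigmoid curves; triplicate, at least three separate occasions.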

[12] = Trypanosoma brucei, STIB900, 72 h
[13] = Trypanosoma brucei, Lister 427, 72 h
[14] = Trypanosoma brucei, AT1-KO, 72 h

Row | Compound | EC50 [1, 12] [nM] | EC50 ([2]; Rattus norvegicus, L6, 72 h) [nM] | selectivity ratio [3] | EC50 [4, 13] [nM] | EC50 [5, 14] [nM] | Ratio EC50 [6] | EC50 ([7]; Trypanosoma brucei, B48, 72 h) [nM] | Ratio EC50 [8] | EC50 ([9]; Homo sapiens, HEK293, 72 h) [nM] | selectivity ratio [10] | Ki [11] [nM] | EC50 [1] [nM] | EC50 ([2]; l6) [nM] | Ratio EC50 [3] | EC50 [4] [nM] | EC50 [5] [nM] | EC50 [7] [nM] | EC50 ([9]; hek293) [nM] | Ratio EC50 [10]
1 | Cc1ccc([P+](Cc2ccc(Cc3ccc(C[P+](c4ccccc4)(c4ccccc4)c4ccc(C)cc4)cc3)cc2)(c2ccccc2)c2ccccc2)cc1.[Br-].[Br-] | 200 | 4470 | 22 | 240 | 190 | 0.8 | 180 | 0.7 | > 300000 | > 1250 | 20000 |  |  |  |  |  |  |  | 
2 | O=C(c1ccc(C[P+](C2CCCCC2)(C2CCCCC2)C2CCCCC2)cc1)c1ccc(C[P+](C2CCCCC2)(C2CCCCC2)C2CCCCC2)cc1.[Br-].[Br-] | 197 | 32700 | 166 | 140 | 230 | 1.6 | 250 | 1.8 | > 300000 | > 2100 | 39000 |  |  |  |  |  |  |  | 
3 | O=C(c1ccc(C[P+](c2ccccc2)(c2ccccc2)C2CCCCC2)cc1)c1ccc(C[P+](c2ccccc2)(c2ccccc2)C2CCCCC2)cc1.[Br-].[Br-] | 430 | 65800 | 155 | 300 | 410 | 1.4 | 330 | 1.1 | > 300000 | > 1000 | 19000 |  |  |  |  |  |  |  | 
4 | O=C(c1ccc(C[P+](c2ccccc2)(c2ccccc2)c2ccccc2)cc1)c1ccc(C[P+](c2ccccc2)(c2ccccc2)c2ccccc2)cc1.[Br-].[Br-] | 260 | 73300 | 282 | 240 | 360 | 1.5 | 380 | 1.6 | > 300000 | > 1250 | 49000 |  |  |  |  |  |  |  | 
5 | CCCCCC[P+](CCCCCC)(CCCCCC)Cc1ccc(C(=O)c2ccc(C[P+](CCCCCC)(CCCCCC)CCCCCC)cc2)cc1.[Br-].[Br-] | 112 | 1110 | 10 | 38 | 47 | 1.2 | 35 | 0.9 | 16600 | 438 | 25000 |  |  |  |  |  |  |  | 
6 | Cc1ccc([P+](CCc2ccc(CCCc3ccc(CC[P+](c4ccc(C)cc4)(c4ccc(C)cc4)c4ccc(C)cc4)cc3)cc2)(c2ccc(C)cc2)c2ccc(C)cc2)cc1.[Cl-].[Cl-] | 73 | 645 | 8.8 | 77 | 43 | 0.6 | 48 | 0.6 | 5600 | 73 |  |  |  |  |  |  |  |  | 
7 | CC(C)C[P+](Cc1ccc(Cc2ccc(C[P+](CC(C)C)(CC(C)C)CC(C)C)cc2)cc1)(CC(C)C)CC(C)C.[Br-].[Br-] | 326 | 45900 | 141 | 700 | 880 | 1.3 | 880 | 1.3 | > 300000 | > 429 |  |  |  |  |  |  |  |  | 
8 | Cc1ccc([P+](Cc2ccc(Cc3ccc(C[P+](c4ccc(C)cc4)(c4ccc(C)cc4)c4ccc(C)cc4)cc3)cc2)(c2ccc(C)cc2)c2ccc(C)cc2)cc1.[Br-].[Br-] | 99 | 2330 | 24 | 80 | 80 | 1 | 74 | 0.9 | 233000 | 2900 |  |  |  |  |  |  |  |  | 
9 | Cc1ccc([P+](Cc2ccc(Oc3ccc(C[P+](c4ccccc4)(c4ccccc4)c4ccc(C)cc4)cc3)cc2)(c2ccccc2)c2ccccc2)cc1.[Br-].[Br-] | 142 | 3340 | 23 | 82 | 77 | 0.9 | 64 | 0.8 | 240000 | 2930 |  |  |  |  |  |  |  |  | 
10 | [Br-].[Br-].c1ccc2c([P+](Cc3ccc(Oc4ccc(C[P+](c5cccc6ccccc56)(c5cccc6ccccc56)c5cccc6ccccc56)cc4)cc3)(c3cccc4ccccc34)c3cccc4ccccc34)cccc2c1 | 384 | 3450 | 9 | 160 | 140 | 0.9 | 128 | 0.8 | 114000 | 722 |  |  |  |  |  |  |  |  | 
11 | CCC[P+](Cc1ccc(Cc2ccc(C[P+](CCC)(c3ccccc3)c3ccccc3)cc2)cc1)(c1ccccc1)c1ccccc1.[Br-].[Br-] | 799 | 3270 | 4.1 | 373 | 400 | 1.1 | 430 | 1.1 | > 300000 | > 800 |  |  |  |  |  |  |  |  | 
12 | C[P+](C)(Cc1ccc(CCc2ccc(C[P+](C)(C)c3ccccc3)cc2)cc1)c1ccccc1.[Br-].[Br-] | 1200 | 48600 | 40 | 2590 | 2620 | 1 | 1800 | 0.5 | > 300000 | > 110 |  |  |  |  |  |  |  |  | 
13 | Cc1cccc([P+](Cc2ccc(Oc3ccc(C[P+](c4cccc(C)c4)(c4cccc(C)c4)c4cccc(C)c4)cc3)cc2)(c2cccc(C)c2)c2cccc(C)c2)c1.[Br-].[Br-] | 488 | 942 | 1.9 | 57 | 43 | 0.7 | 88 | 1.5 | 45400 | 792 |  |  |  |  |  |  |  |  | 
14 | Cc1ccc([P+](Cc2ccc(C(=O)c3ccc(C[P+](c4ccc(C)cc4)(c4ccc(C)cc4)c4ccc(C)cc4)cc3)cc2)(c2ccc(C)cc2)c2ccc(C)cc2)cc1.[Cl-].[Cl-] |  |  |  |  |  | 0.7 |  | 0.8 |  |  |  | 84 | 1220 | 14.5 | 94 | 65 | 73 | 24000 | 254
15 | Cc1ccc(C[P+](c2ccccc2)(c2ccccc2)c2ccccc2)cc1.[Br-] |  |  |  |  |  | 0.8 |  | 0.5 |  |  | 25000 | 364 | 12900 | 35.5 | 43 | 33 | 22 |  | > 7000
16 | COc1ccccc1[P+](Cc1ccc(C(=O)c2ccc(C[P+](c3ccccc3)(c3ccccc3OC)c3ccccc3OC)cc2)cc1)(c1ccccc1)c1ccccc1OC.[Br-].[Br-] | 230 | 6400 | 28 | 240 | 320 | 1.3 | 190 | 0.8 | 107000 | 438 |  |  |  |  |  |  |  |  | 
17 | CC(C)[P+](Cc1ccc(Cc2ccc(C[P+](c3ccccc3)(c3ccccc3)C(C)C)cc2)cc1)(c1ccccc1)c1ccccc1.[Br-].[Br-] | 534 | 3440 | 6.4 | 440 | 400 | 0.9 | 430 | 1 | > 300000 | > 680 |  |  |  |  |  |  |  |  | 
